Activity calls are given as the source filed them. The rule behind the calls is not given here.
How the values were obtained:
Assay type in all cases: functional, cell-based
A-375 = assay: Cytotoxicity against human A375 cells after 24 hrs by MTT assay; conditions: A-375, 24 h
Method in brief: (§1)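 MTT antiproliferative assay on human tumour lines A-375 (melanoma), SPC-A1 (lung adenocarcinoma), HeLa (cervical), HepG2 (hepatoma) and NCI-H446 (small cell lung cancer). Parent rotundic acid run alongside as positive control. IC50 given as mean ± SD, n = 3, each experiment repeated at least three times. Values above 100 μM reported as >100.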

HeLa [1] = assay: Cytotoxicity against human HeLa cells after 24 hrs by MTT assay; method in brief: as §1
NCI-H446 = assay: Cytotoxicity against human NCI-H446 cells after 24 hrs by MTT assay; conditions: NCI-H446, 24 h; method in brief: as §1
[2] = Cytotoxicity against human SPC-A1 cells after 24 hrs by MTT assay; conditions: SPCA1, 24 h; method in brief: as §1
HepG2 = assay: Cytotoxicity against human HepG2 cells after 24 hrs by MTT assay; conditions: HepG2, 24 h; method in brief: as §1
HeLa [3] = assay: Induction of apoptosis in human HeLa cells assessed as decrease in Bcl2 expression after 24 hrs by Western blot analysis
Method in brief: (§2)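 HeLa cells treated 24 h at 10, 20 and 40 μM. Cisplatin (10 μg/ml) served as positive-control treatment, with an untreated control group for comparison. Bax, Bcl-2, cytochrome C, caspase-3 and cleaved caspase-3 protein levels detected by western blot. Bax/Bcl-2 ratio derived from the band levels. Significance tested against the control group.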

HeLa [4] = assay: Induction of apoptosis in human HeLa cells assessed as increase in ratio of Bax to Bcl2 expression after 24 hrs by Western blot analysis; method in brief: as §2
HeLa [5] = assay: Induction of apoptosis in human HeLa cells assessed as increase in caspase 3 cleavage after 24 hrs by Western blot analysis; method in brief: as §2
HeLa [6] = assay: Induction of apoptosis in human HeLa cells assessed as increase in caspase 3 expression at 10 to 40 uM after 24 hrs by Western blot analysis; method in brief: as §2
HeLa [7] = assay: Induction of apoptosis in human HeLa cells assessed as increase in Bax expression after 24 hrs by Western blot analysis; method in brief: as §2
HeLa [8] = assay: Induction of apoptosis in human HeLa cells assessed as increase in cytochrome C expression after 24 hrs by Western blot analysis; method in brief: as §2

Row | SMILES | IC50 (A-375) [µM] | IC50 (HeLa [1]) [µM] | IC50 (NCI-H446) [µM] | IC50 [2] [µM] | IC50 (HepG2) [µM] | Activity (HeLa [3]) | Activity (HeLa [4]) | Activity (HeLa [5]) | Activity (HeLa [6]) | Activity (HeLa [7]) | Activity (HeLa [8])
1 | CC(=O)OC[C@@]1(C)[C@@H]2CC[C@]3(C)[C@H](CC=C4[C@H]5[C@](C(=O)NCCCO)(CC[C@@H](C)[C@@]5(C)O)CC[C@]43C)[C@@]2(C)CC[C@@H]1OC(C)=O | 3.28 | 6.97 | 5.08 | 13.4 | 5.49 |  |  |  |  |  | 
2 | CC(CO)NC(=O)[C@]12CC[C@@H](C)[C@@](C)(O)[C@H]1C1=CC[C@@H]3[C@@]4(C)CC[C@H](O)[C@@](C)(CO)[C@@H]4CC[C@@]3(C)[C@]1(C)CC2 (stereo partly specified) | 35.5 | 28.8 | 39.8 | > 100 | 55.1 |  |  |  |  |  | 
3 | CC(=O)OC[C@@]1(C)[C@@H]2CC[C@]3(C)[C@H](CC=C4[C@H]5[C@](C(=O)O)(CC[C@@H](C)[C@@]5(C)O)CC[C@]43C)[C@@]2(C)CC[C@@H]1OC(C)=O | 11.4 | 13.1 | 7.11 | 23.2 | 6.85 |  |  |  |  |  | 
4 | CC(=O)OCC(C)NC(=O)[C@]12CC[C@@H](C)[C@@](C)(O)[C@H]1C1=CC[C@@H]3[C@@]4(C)CC[C@H](OC(C)=O)[C@@](C)(COC(C)=O)[C@@H]4CC[C@@]3(C)[C@]1(C)CC2 (stereo partly specified) | 5.1 | 5.3 | 14.7 | 18.9 | 9.12 |  |  |  |  |  | 
5 | C[C@@H]1CC[C@]2(C(=O)NCc3ccccc3)CC[C@]3(C)C(=CC[C@@H]4[C@@]5(C)CC[C@H](O)[C@@](C)(CO)[C@@H]5CC[C@]43C)[C@@H]2[C@]1(C)O | > 100 | 28.1 | > 100 | > 100 | > 100 |  |  |  |  |  | 
6 | CC(=O)OCCNC(=O)[C@]12CC[C@@H](C)[C@@](C)(O)[C@H]1C1=CC[C@@H]3[C@@]4(C)CC[C@H](OC(C)=O)[C@@](C)(COC(C)=O)[C@@H]4CC[C@@]3(C)[C@]1(C)CC2 | 4.17 | 5.39 | 18.6 | 9.37 | 4.44 |  |  |  |  |  | 
7 | C[C@@H]1CC[C@]2(C(=O)Nc3ccccc3)CC[C@]3(C)C(=CC[C@@H]4[C@@]5(C)CC[C@H](O)[C@@](C)(CO)[C@@H]5CC[C@]43C)[C@@H]2[C@]1(C)O | 70.8 | 23.2 | 70.8 | > 100 | 64.7 |  |  |  |  |  | 
8 | C[C@@H]1CC[C@]2(C(=O)Nc3ccccc3CO)CC[C@]3(C)C(=CC[C@@H]4[C@@]5(C)CC[C@H](O)[C@@](C)(CO)[C@@H]5CC[C@]43C)[C@@H]2[C@]1(C)O | 19 | 12.3 | 14 | > 100 | > 100 |  |  |  |  |  | 
9 | C[C@@H]1CC[C@]2(C(=O)O)CC[C@]3(C)C(=CC[C@@H]4[C@@]5(C)CC[C@H](O)[C@@](C)(CO)[C@@H]5CC[C@]43C)[C@@H]2[C@]1(C)O [ROTUNDIC ACID] | 16.6 | 31.9 | 11.4 | 84 | 7.33 |  |  |  |  |  | 
10 | CC(=O)OC[C@@]1(C)[C@@H]2CC[C@]3(C)[C@H](CC=C4[C@H]5[C@](C(=O)NCc6ccccc6)(CC[C@@H](C)[C@@]5(C)O)CC[C@]43C)[C@@]2(C)CC[C@@H]1OC(C)=O | 13.7 | 19.2 | 26.9 | 12.1 | 19.5 |  |  |  |  |  | 
11 | CC(=O)OC[C@@]1(C)[C@@H]2CC[C@]3(C)[C@H](CC=C4[C@H]5[C@](C(=O)Nc6ccccc6)(CC[C@@H](C)[C@@]5(C)O)CC[C@]43C)[C@@]2(C)CC[C@@H]1OC(C)=O | 17.7 | 15.8 | 24.8 | 16.2 | 22.2 |  |  |  |  |  | 
12 | CC(=O)OCc1ccccc1NC(=O)[C@]12CC[C@@H](C)[C@@](C)(O)[C@H]1C1=CC[C@@H]3[C@@]4(C)CC[C@H](OC(C)=O)[C@@](C)(COC(C)=O)[C@@H]4CC[C@@]3(C)[C@]1(C)CC2 | 9.12 | 4.27 | 69.7 | 13.2 | 12.3 |  |  |  |  |  | 
13 | CC(=O)OCCCNC(=O)[C@]12CC[C@@H](C)[C@@](C)(O)[C@H]1C1=CC[C@@H]3[C@@]4(C)CC[C@H](OC(C)=O)[C@@](C)(COC(C)=O)[C@@H]4CC[C@@]3(C)[C@]1(C)CC2 | 10.1 | 4.31 | 12.8 | 12 | 12 |  |  |  |  |  | 
14 | CC(=O)OC[C@@]1(C)[C@@H]2CC[C@]3(C)[C@H](CC=C4[C@H]5[C@](C(=O)NC(C)CO)(CC[C@@H](C)[C@@]5(C)O)CC[C@]43C)[C@@]2(C)CC[C@@H]1OC(C)=O (stereo partly specified) | 4.77 | 11.3 | 5.51 | 12.9 | 7.3 |  |  |  |  |  | 
15 | C[C@@H]1CC[C@]2(C(=O)NCCCO)CC[C@]3(C)C(=CC[C@@H]4[C@@]5(C)CC[C@H](O)[C@@](C)(CO)[C@@H]5CC[C@]43C)[C@@H]2[C@]1(C)O | 12.5 | 17.7 | 20.9 | 83.2 | 77.3 |  |  |  |  |  | 
16 | C[C@@H]1CC[C@]2(C(=O)NCCO)CC[C@]3(C)C(=CC[C@@H]4[C@@]5(C)CC[C@H](O)[C@@](C)(CO)[C@@H]5CC[C@]43C)[C@@H]2[C@]1(C)O | 21.4 | > 100 | 24.7 | > 100 | 45.6 |  |  |  |  |  | 
17 | CC(=O)OC[C@@]1(C)[C@@H]2CC[C@]3(C)[C@H](CC=C4[C@H]5[C@](C(=O)Nc6ccccc6CO)(CC[C@@H](C)[C@@]5(C)O)CC[C@]43C)[C@@]2(C)CC[C@@H]1OC(C)=O | 3.71 | 3.32 | 7.03 | 8.09 | 4.45 |  |  |  |  |  | 
18 | CC(=O)OC[C@@]1(C)[C@@H]2CC[C@]3(C)[C@H](CC=C4[C@H]5[C@](C(=O)NCCO)(CC[C@@H](C)[C@@]5(C)O)CC[C@]43C)[C@@]2(C)CC[C@@H]1OC(C)=O | 5.49 | 2.83 | 6.67 | 3.61 | 4.4 | Dose-dependent effect | Dose-dependent effect | Dose-dependent effect | Active | Dose-dependent effect | Active
